# High-throughput results as filed in PubChem BioAssay.
# Only some compounds are listed: those with a hit (about 1.2% of all), similar ones and a draw of the others.
# Diaph inh CS: diaphorase inhibitors and chemical oxidizers, primary screen, counter-screen for diaphorase-coupled primary assays, biochemical, uHTS, resorufin fluorescence. AID 1217, 2008. 190,000 tested, 0.69% active. inhibition, % at 20 µM. diaphorase resazurin-to-resorufin fluorescence, NADH, 16 min; bacterial (C. kluyveri) enzyme, not human;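 active = primary screen inhibition at 20 µM above a set limit, cut at about 50% in these data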;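 note: plate controls were DMSO with full reaction for no effect and wells lacking NADH for full effect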
#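 Test system: Clostridium kluyveri diaphorase enzyme / Quantity: diaphorase at 0.14 U/mL in enzyme working solution / Incubation: 16-min room-temperature incubation before reading / Benchmarks: NADH-free wells as positive control, DMSO-only neutral wells / Signal: resorufin fluorescence 544/590 nm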
# PfG6PD inh: PfG6PD enzyme inhibitors, primary screen, biochemical, fluorescence intensity, uHTS | inhibition, % at 20 µM | 350,000 tested, 0.78% active | PfGluPho enzyme, NADPH resazurin-diaphorase fluorescence;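 active = inhibition reaching at least a set limit at 20 µM in the primary screen, cut at about 59% in these data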;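 note: 0% = DMSO wells with substrate and 100% = DMSO wells lacking glucose-6-phosphate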
# HKDC1 inhibitor: HKDC1 hexokinase inhibitors, primary screen, biochemical, fluorescence, uHTS. recombinant HKDC1, G6PDH/diaphorase resazurin coupled fluorescence. inhibition, % at 20 µM. 340,000 tested, 0.16% active;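 active = inhibition above about 35% when tested at 20 µM, limit read from the data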;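 note: plate controls were DMSO wells with enzyme for no effect and DMSO wells lacking enzyme for full effect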
# Target sequence (Q2TB90 whole entry, looked up): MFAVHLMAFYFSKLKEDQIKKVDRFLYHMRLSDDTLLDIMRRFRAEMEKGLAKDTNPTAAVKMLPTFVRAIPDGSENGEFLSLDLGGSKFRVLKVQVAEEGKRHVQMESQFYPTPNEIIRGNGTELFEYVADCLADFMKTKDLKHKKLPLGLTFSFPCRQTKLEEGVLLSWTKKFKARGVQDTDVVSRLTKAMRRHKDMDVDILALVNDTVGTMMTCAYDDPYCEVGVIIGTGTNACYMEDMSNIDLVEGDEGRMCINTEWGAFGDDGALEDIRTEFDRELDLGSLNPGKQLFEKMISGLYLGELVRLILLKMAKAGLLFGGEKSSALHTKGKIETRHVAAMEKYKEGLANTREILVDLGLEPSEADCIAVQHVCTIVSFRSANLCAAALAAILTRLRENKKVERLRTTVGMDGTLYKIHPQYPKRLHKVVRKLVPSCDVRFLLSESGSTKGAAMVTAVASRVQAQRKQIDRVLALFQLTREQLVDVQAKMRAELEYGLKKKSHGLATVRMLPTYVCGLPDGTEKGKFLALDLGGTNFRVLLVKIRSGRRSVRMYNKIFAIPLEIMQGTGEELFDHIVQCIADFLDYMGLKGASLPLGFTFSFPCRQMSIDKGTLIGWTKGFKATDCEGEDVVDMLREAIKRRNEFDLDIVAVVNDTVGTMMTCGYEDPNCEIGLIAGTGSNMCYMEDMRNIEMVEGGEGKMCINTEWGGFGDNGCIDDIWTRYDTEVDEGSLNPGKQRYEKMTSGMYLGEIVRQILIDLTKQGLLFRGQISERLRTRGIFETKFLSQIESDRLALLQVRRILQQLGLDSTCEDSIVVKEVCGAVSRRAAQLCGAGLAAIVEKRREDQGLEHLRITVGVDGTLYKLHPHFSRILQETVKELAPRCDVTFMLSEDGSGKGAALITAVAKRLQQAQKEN
#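 test system = in-house recombinant HK5 (HKDC1) enzyme | amount = HKDC1 at 5 µg/mL | control set = DMSO-enzyme wells negative, buffer-substituted wells positive | compound = one dose of 20 µM, 1% DMSO | schedule = reaction time 90 min, room temperature, protected from light | technique = resorufin fluorescence at 613 nm | reagent = glucose with 1 mM ATP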
# G6PDH CS: L. mesenteroides G6PDH inhibitors, counter-screen for G6PDH-coupled screening assays, biochemical, Leuconostoc mesenteroides enzyme. Purified L. mesenteroides G6PDH, diaphorase/resazurin coupled fluorescence, 45 min. inhibition, % at 5 µM. glucose-6-phosphate dehydrogenase [Leuconostoc mesenteroides]. 200,000 tested, 0.12% active; in the data active = inhibition above about 50%
# HKDC1 act conf: HKDC1 hexokinase activators, confirmation, biochemical, single concentration. shares compounds with HKDC1 inhibitor. recombinant HKDC1, G6PDH/diaphorase resazurin fluorescence; active compounds read low. inhibition, % at 20 µM. 740 tested, 14% active;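 active = inhibition at or below a set negative limit, negative inhibition meaning the enzyme was activated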
# Active calls of the source: *; . = no result given.
SMILES,Diaph inh CS,PfG6PD inh,HKDC1 inhibitor,G6PDH CS,others
CN(C)c1cccc2c(C#N)ccc(N(C)C)c12,72*,8,2,11,
CN1C(=O)N(C)C(=O)C2(Cc3c(ccc4ccccc34)N(C)C2)C1=O,67*,37,26,28,
O=C(N/N=C\C1C(=O)NC(=S)N(c2ccccc2)C1=O)c1ccc(O)cc1 (centres undefined),65*,-10,-7,21,
CN1C(=O)NC(=O)/C(=C/c2ccc([N+](=O)[O-])o2)C1=O,.,42,9,.,
COc1c2c(cc3c1OCO3)CC[N+](C)=C2,83*,0,-10,10,
CC1C=CCCC12C(=O)NC(=O)NC2=O (centres undefined),.,4,-2,.,
CCn1nc(-c2ccccc2)nc2c(=O)n(C)c(=O)nc1-2,-44,95*,-83,59*,
O=C(NC1(C(F)(F)F)Oc2ccccc2O1)N1CCC2(CC1)OCCO2,41,33,5,24,
O=C1C=CC(=O)C=C1,.,54,48*,.,
COC(=O)C1=C(c2ccc(-c3ccccc3)c(F)c2)C[C@@H]2CC[C@H]1N2C(=O)NCc1cc(C)oc1C(F)(F)F,.,10,1,.,
COC(=O)C[C@]1(C(=O)OC)CN(C#N)N(c2ccc(Cl)cc2)C12c1ccccc1-c1ccccc12,16,22,87*,4,HKDC1 act conf=62
COC(C)(C)CCCC(C)C/C=C/C(C)=C/C(=O)OC(C)C (centres undefined),.,14,-1,.,
CCCNC(=O)N1[C@H]2CC[C@@H]1C(C(=O)OC)=C(c1ccc(OC(F)(F)F)cc1)C2,.,4,-4,.,
O=C1NC(=O)C(=Cc2ccc(-c3ccc(S(=O)(=O)N4CCOCC4)cc3)o2)C(=O)N1,.,73*,8,.,
NC(=O)c1ccc(N=Nc2c(O)[nH]c(=O)[nH]c2=O)cc1,1,.,.,-10,
CCN(CC(=O)Nc1ccc(C#N)c(Cl)c1)CC(=O)NC1CCS(=O)(=O)C1 (centres undefined),.,-20,-3,.,
CCOP1(=S)Oc2cc3c(cc2C(C(=O)OC)(C(F)(F)F)O1)OCO3 (centres undefined),6,64*,2,3,
Cc1ccc(N2C(=O)NC(=O)/C(=C/c3ccoc3)C2=O)cc1,.,22,39*,.,HKDC1 act conf=-3
Cc1ccc(OC(=O)N(C)C[C@H]2OCc3cnnn3CCCC(=O)N([C@H](C)CO)C[C@@H]2C)cc1,.,-4,.,.,
C[C@]12CC[C@@H](O)CC1=CC(=O)C1C2CC[C@]2(C)C(=O)CCC12 (some centres undefined),.,28,3,.,
CN1C(=O)/C(=C/c2ccc(Cl)s2)C(=O)NC1=S,.,63*,5,.,
CN1C(=O)/C(=C\c2ccc(Br)s2)C(=O)NC1=S,.,60*,13,.,
COC(=O)C1=C(c2ccc(F)cc2OCc2ccccc2)C[C@@H]2CC[C@H]1N2C(=O)NCc1ccc([N+](=O)[O-])cc1,.,14,2,.,
Cc1ccc(OC(=O)N(C)C[C@@H]2OCc3cnnn3CCCC(=O)N([C@H](C)CO)C[C@H]2C)cc1,.,8,.,.,
Oc1ccc(CC2CC3CCN2CC3)cc1O (centres undefined),53*,-1,-2,40,
SMILES,Diaph inh CS,PfG6PD inh,HKDC1 inhibitor,G6PDH CS,others
O=C1NC(=O)C(=Cc2ccc(-c3ccc(Cl)cc3)o2)C(=O)N1,.,77*,26,.,
CCN(CC)c1ccc(N=Cc2c(O)n(Cc3ccco3)c(=O)[nH]c2=O)cc1,.,11,-2,.,
COC(=O)C1=C(c2ccc(Cl)c(C(F)(F)F)c2)C[C@@H]2CC[C@H]1N2C(=O)N1CCC(O)(c2ccc(Cl)cc2)CC1,.,31,7,.,
C[C@]12CCC3C(CC[C@H]4C[C@H](OC(=O)c5cccnc5)CC[C@]34C)C1CCC2=O (some centres undefined),.,-9,11,.,
Cc1ccsc1/C=C1\C(=O)NC(=S)N(C)C1=O,.,37,5,.,
Cc1ccc(OP2(=O)Nc3cc(C)c(C)cc3S2)cc1 (centres undefined),.,46,-41,.,HKDC1 act conf=-23
CC1=NN(c2ccccc2)C(=O)C1/C=C1/C(=O)NC(=O)N(c2cccc(C)c2)C1=O (centres undefined),25,.,.,-3,
COC(=O)C1=C(c2ccc(Cl)c(C(F)(F)F)c2)C[C@@H]2CC[C@H]1N2C(=O)NCCOc1ccccc1,.,31,3,.,
COC(=O)C1=C(c2ccccc2OCc2ccccc2)C[C@@H]2CC[C@H]1N2C(=O)NCCOc1ccccc1Cl,.,23,7,.,
O=C(O)c1cccc2c1NC(c1cccc([N+](=O)[O-])c1)C1CC(Sc3ccccc3[N+](=O)[O-])C(Cl)C21 (centres undefined),94*,12,8,14,
Cc1nc2ccccc2c(=O)n1-c1ccc(Cl)cc1[N+](=O)[O-],77*,-42,-23,8,
Cc1cccc(N2C(=O)NC(=O)/C(=C\c3ccc4c(c3)CCCN4Cc3ccccc3)C2=O)c1,13,12,45*,-4,HKDC1 act conf=45
O=C(O)c1ccc2c(c1)C1C(Cl)C(Sc3ccccc3[N+](=O)[O-])CC1C(c1cccc([N+](=O)[O-])c1)N2 (centres undefined),66*,46,9,9,
O=c1[nH]c(O)c(N=Nc2cc([N+](=O)[O-])ccc2O)c(=O)[nH]1,66*,-13,9,42,
CC(=O)c1ccc2c(c1)C1C(Cl)C(Sc3ccccc3[N+](=O)[O-])CC1C(c1ccccc1)N2 (centres undefined),21,34,9,-21,
COC(=O)C1=C(c2ccc(F)cc2F)C[C@@H]2CC[C@H]1N2C(=O)N1CCCCC1,.,0,-1,.,
CCc1c(C)nc(N)nc1N1N=C1SCC#N,11,-2,-6,0,
COc1cc(CC2(CCc3ccncc3)C(=O)NC(=O)NC2=O)cc(OC)c1OC,15,-10,-8,6,
NNC(N)=O,.,-15,0,.,
N/C(=N\N=C/c1ccc(-c2ccc(O)c(C(=O)O)c2)o1)N[N+](=O)[O-],57*,-10,16,3,
Cc1cc(/C=C2\C(=O)NC(=O)N(c3ccccc3F)C2=O)c(C)n1-c1cc(C(=O)O)cc(C(=O)O)c1,.,-4,2,.,
S=C(N1CCCCCC1)N1CC1,.,-15,-7,.,
Cn1ncnc2c(=O)n(C)c(=O)nc1-2,56*,122*,69*,72*,
COc1ccc(/C=C2\C(=O)NC(=S)N(C)C2=O)cc1C,8,4,36*,6,
